# Measured values of several laboratories.
# Compare with care: the assays were run in different laboratories.
Compound,assay,test system,conditions,measurement,value
O=c1c(O)c(NCc2ccccc2)c1=O,shake flask,aqueous buffer,"1 h, pH 7.4",logD,-1.4
O=C(O)CN1CCC(Oc2ccc([C@H]3CC[C@]4(CC3)OOC3(O4)C4CC5CC(C4)CC3C5)cc2)CC1 (stereo partly drawn),HPLC,,pH 7.4,chromatographic logD,3 to 3.3
COc1cc(C(=O)N2CC[C@@H](O)[C@@H](N)C2)cc2nc(-c3cc4ccccc4n3CC3CC3)n(C)c12,HPLC,,pH 7.4,chromatographic logD,3.7
Cc1c(C(=O)NN2CCCCC2)nc(-c2ccc(Cl)cc2Cl)n1-c1ccc(OCCCC(F)(F)F)cc1,shake flask,aqueous buffer,pH 7.4,logD,> 5.5
Clc1ccc(COc2cc(OC[C@@H]3CCCN3)cnc2Cl)cn1,shake flask,aqueous buffer,pH 7.4,logD,1.9
C=CC1=C(C)C2=Cc3c(C=C)c(C)c4[n]3[Fe]([Cl])[n]3c(c(C)c(CCC(=O)O)c3=CC3=NC(=C4)C(C)=C3CCC(=O)O)=CC1=N2,shake flask,aqueous buffer,pH 9,logD,0.463
CN1CCC[C@H]1COc1cnc(Cl)c(OCc2ccc(Cl)nc2)c1,shake flask,aqueous buffer,pH 7.4,logD,2.2
Cc1c(C(=O)NN2CCCCC2)nc(-c2ccc(Cl)cc2Cl)n1-c1ccc(OCCCF)cc1,shake flask,aqueous buffer,pH 7.4,logD,5.3
CC(C)C[C@@H]1NC(=O)[C@@H]2CSSC[C@@H](C(=O)NCC(N)=O)NC(=O)[C@H](Cc3ccccc3)NC(=O)CNC(=O)[C@H](CC(N)=O)NC(=O)[C@@H]3CCCN3C(=O)CNC(=O)[C@@H]3CSSC[C@H](NC(=O)[C@H](CO)NC(=O)[C@H]([C@@H](C)O)NC(=O)[C@@H]4CCCN4C(=O)[C@H](C)NC(=O)[C@H](Cc4c[nH]c5ccccc45)NC(=O)[C@H](CC(=O)O)NC(=O)CNC(=O)[C@H](CCCNC(=N)N)NC(=O)CNC(=O)[C@H](CCC(N)=O)NC(=O)[C@@H]4CCCN4C(=O)[C@@H](NC(=O)CNC(=O)c4ccc(F)cc4)CSSC[C@H](NC(=O)CNC(=O)[C@H](C)NC1=O)C(=O)N[C@@H](C(C)C)C(=O)N3)C(=O)N[C@@H](CO)C(=O)N[C@@H](CCC(N)=O)C(=O)N[C@@H](CC(=O)O)C(=O)N[C@@H](CO)C(=O)N[C@@H](CC(=O)O)C(=O)N2,shake flask,PBS,pH 7.4,logD,-1.68
